Results from paper PMC2606940 (The Journal of General Physiology, 2009).
Changes are numbered by the printed parent chain. Read-outs that look alike come from different tables or passages of the source.

Key:
[1] = biological target: T1, CLC-0 E166C/E127Q mutant (E127Q/K519) (Torpedo marmorata, UniProt P21564, C212S/E127Q/E166C); assay type: cell-based; settings: for IC50: read-out: Apparent affinity (K1/2)
T1 sequence (P21564 1-805 E127Q/E166C/C212S): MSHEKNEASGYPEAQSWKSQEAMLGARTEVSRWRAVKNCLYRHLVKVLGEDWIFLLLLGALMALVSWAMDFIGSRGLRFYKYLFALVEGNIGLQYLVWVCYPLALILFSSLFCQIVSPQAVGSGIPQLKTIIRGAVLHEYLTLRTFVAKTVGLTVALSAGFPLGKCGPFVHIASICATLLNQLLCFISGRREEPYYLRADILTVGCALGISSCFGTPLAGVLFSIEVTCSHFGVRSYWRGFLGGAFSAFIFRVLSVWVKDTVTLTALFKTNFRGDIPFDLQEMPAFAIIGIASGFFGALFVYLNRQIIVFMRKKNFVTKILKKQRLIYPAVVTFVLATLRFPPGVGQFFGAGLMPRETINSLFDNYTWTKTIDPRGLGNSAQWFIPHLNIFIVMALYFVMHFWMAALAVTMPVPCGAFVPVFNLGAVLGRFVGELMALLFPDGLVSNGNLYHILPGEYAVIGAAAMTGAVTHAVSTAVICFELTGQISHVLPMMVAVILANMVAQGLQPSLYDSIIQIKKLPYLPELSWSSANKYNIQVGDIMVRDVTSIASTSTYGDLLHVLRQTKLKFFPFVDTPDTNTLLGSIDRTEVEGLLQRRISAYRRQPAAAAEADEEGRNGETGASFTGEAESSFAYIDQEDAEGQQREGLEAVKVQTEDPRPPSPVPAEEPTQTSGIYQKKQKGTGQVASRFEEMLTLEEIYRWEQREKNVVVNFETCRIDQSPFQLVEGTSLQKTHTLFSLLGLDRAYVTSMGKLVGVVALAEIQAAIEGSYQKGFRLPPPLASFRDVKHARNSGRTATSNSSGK
Summary of the method: (§1)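 CLC-0 mutants in the C212S background were transfected into HEK293 cells with lipofectamine and recorded 1–3 d later as excised inside-out patches. Both sides held 130 mM NaCl, 5 mM MgCl2, 10 mM HEPES and 1 mM EGTA, pH 7.4. CPA was perfused continuously onto the cytoplasmic face. Steady-state current over the last 10 ms was normalized to bracketing blocker-free controls and fitted to a Langmuir function for K1/2. Values are mean ± SEM of ~4–6 patches.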

[2] = biological target: T2, CLC-0 E166C/K519E mutant (E127/K519E) (Torpedo marmorata, UniProt P21564, C212S/E166C/K519E); assay type: cell-based
T2 sequence (P21564 1-805 E166C/C212S/K519E): T1 sequence (P21564 1-805 E127Q/E166C/C212S) with Q127E, K519E
Summary of the method: as §1

`O=C(O)COc1ccc(Cl)cc1` [CPA, p-chlorophenoxy acetate] showed an IC50 ([1]; −40 mV) of 491 ± 58 µM, an IC50 ([1]; −60 mV) of 228 ± 23 µM and an IC50 ([1]; −80 mV) of 113 ± 10 µM. It also gave an IC50 ([1]; −100 mV) of 57 ± 4 µM, an IC50 ([1]; −120 mV) of 33 ± 3 µM and an IC50 ([1]; −140 mV) of 21 ± 2 µM. It also gave an IC50 ([1]; −160 mV) of 15 ± 2 µM, an apparent koff ([1]; −160 mV) of 17.9 s⁻¹ and an apparent kon ([1]; −160 mV) of 760000 M⁻¹ s⁻¹. It also gave an IC50 ([2]; read-out: Apparent affinity (K1/2), −40 mV) of 730 ± 59 µM, an IC50 ([2]; read-out: Apparent affinity (K1/2), −60 mV) of 516 ± 46 µM and an IC50 ([2]; read-out: Apparent affinity (K1/2), −80 mV) of 377 ± 39 µM. The IC50 ([2]; read-out: Apparent affinity (K1/2), −100 mV) was 277 ± 37 µM, the IC50 ([2]; read-out: Apparent affinity (K1/2), −120 mV) was 203 ± 34 µM and the IC50 ([2]; read-out: Apparent affinity (K1/2), −140 mV) was 158 ± 31 µM. For the same compound, the IC50 ([2]; read-out: Apparent affinity (K1/2), −160 mV) was 115 ± 25 µM, the IC50 ([2]; read-out: K1/2, −140 mV (Fig. 6)) was ~160 µM and the apparent kon ([2]; −160 mV) was 110000 M⁻¹ s⁻¹.
